# Measured values taken from paper PMC12892081 (Acta Pharmaceutica Sinica. B, 2025).
# Where a SMILES comes first, the peptide text is derived from it. Bridges are numbered along the chain shown (N, C = ends). The star is where a group is joined. 5FAM = O=C1OC2(c3ccc(O)cc3Oc3cc(O)ccc32)c2ccc(C(=O)*)cc21
# Experiments:
# [1] = In vitro skin penetration across excised rat skin; type: in vitro ADME, SD rats; conditions: for skin permeability compared to the other CPPs: FAM-CPP conjugates, excised rat back skin, P < 0.01
# In short: (§1)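 Valia-Chien diffusion cells at 37 ± 0.5 °C, stirred at 250 rpm, with excised rat back skin or Berkshire pig skin. Donor held 50 μmol/L N-terminally FAM-labelled peptide or free FAM in 0.9% NaCl with 0.5% (v/v) DMSO. Receiver sampled at 0–5 h and replaced with fresh saline; fluorescence read at 492 nm. Cumulative amount and Papp derived; at least 4 replicates.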
# [2] = In vitro skin penetration across excised pig skin; type: in vitro ADME, Berkshire pig; conditions: FAM-peptide conjugate vs free FAM, donor 50 μmol/L
# In short: as §1
# B16F10 cells = test: Calcein-AM/PI double staining of B16F10 cells; type: cell-based; conditions: 15 μmol/L, 48 h, vs control group
# In short: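 B16F10 cells exposed 48 h to 15 μmol/L agents, then stained with a Calcein-AM/PI double staining kit (calcein marks live cells green, PI marks dead cells red). Imaged by inverted fluorescence microscopy.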
# [3] = test system: human keratinocyte cells (HeKa cells); test: HeKa cell viability; type: cell-based; conditions: 50 μmol/L FAM-CPP conjugate, exposure 72 h, CCK-8, n = 3
# In short: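 HeKa cells exposed to 50 μmol/L FAM or FAM–peptide conjugate for 48 and 72 h. Viability read with CCK-8; n = 3.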
smiles,measurement,setting,value
CC[C@H](C)[C@H](NC(=O)[C@H](CCC(N)=O)NC(=O)[C@H](CCCNC(=N)N)NC(=O)c1ccc2c(c1)C(=O)OC21c2ccc(O)cc2Oc2cc(O)ccc21)C(=O)N[C@@H](CCCCN)C(=O)N[C@@H](Cc1c[nH]c2ccccc12)C(=O)N[C@@H](Cc1c[nH]c2ccccc12)C(=O)N[C@@H](Cc1ccccc1)C(=O)N[C@@H](Cc1c[nH]c2ccccc12)C(=O)N[C@@H](Cc1c[nH]c2ccccc12)C(=O)N[C@@H](CCCNC(=N)N)C(=O)N[C@@H](CCCNC(=N)N)C(=O)N[C@@H](CCSC)C(=O)N[C@@H](CCCCN)C(=O)N[C@@H](Cc1c[nH]c2ccccc12)C(=O)N[C@@H](CCCCN)C(=O)N[C@@H](CCCCN)C(=O)O [FAM-589WP] (5FAM-RQIKWWFWWRRMKWKK-OH),"increase in Papp compared to free FAM, rat skin","[1]; FAM-peptide conjugate vs free FAM, excised rat skin, donor 50 μmol/L",72 fold
same,"increase in Papp compared to free FAM, pig skin",[2],60 fold
C[C@H](NC(=O)c1ccc2c(c1)C(=O)OC21c2ccc(O)cc2Oc2cc(O)ccc21)C(=O)N[C@H]1CSSC[C@@H](C(=O)NCC(=O)O)NC(=O)[C@H](CCC(N)=O)NC(=O)[C@H](Cc2c[nH]cn2)NC(=O)[C@H](CCC(N)=O)NC(=O)[C@H]([C@@H](C)O)NC(=O)[C@H](CO)NC(=O)CNC(=O)[C@H]([C@@H](C)O)NC1=O [SPACE] (5FAM-ACTGSTQHQCG-OH; disulfide 2-10),permeability relative to the optimized peptide 589WP,"[1]; FAM conjugates, excised rat skin",about one-third the permeability of the optimized peptide 589WP
same,permeability relative to wild-type penetratin,"[1]; FAM conjugates, excised rat skin (Fig. 1)",about half the permeability of wild-type penetratin
"O=c1[nH]c(=O)n([C@H]2C[C@H](O)[C@@H](CO)O2)cc1F [FUdR, 5-fluoro-2ʹ-deoxyuridine]",live cell density / dead cells by Calcein-PI staining,B16F10 cells,notable decrease in live cell density
CC[C@H](C)[C@H](NC(=O)[C@H](CCCCN)NC(=O)[C@@H](NC(=O)[C@H](CCC(N)=O)NC(=O)[C@H](CCCNC(=N)N)NC(=O)c1ccc2c(c1)C(=O)OC21c2ccc(O)cc2Oc2cc(O)ccc21)[C@@H](C)CC)C(=O)N[C@@H](Cc1c[nH]c2ccccc12)C(=O)N[C@@H](Cc1ccccc1)C(=O)N[C@@H](CCC(N)=O)C(=O)N[C@@H](CC(N)=O)C(=O)N[C@@H](CCCNC(=N)N)C(=O)N[C@@H](CCCNC(=N)N)C(=O)N[C@@H](CCSC)C(=O)N[C@@H](CCCCN)C(=O)N[C@@H](Cc1c[nH]c2ccccc12)C(=O)N[C@@H](CCCCN)C(=O)N[C@@H](CCCCN)C(=O)O [Penetratin],skin permeability compared to the other CPPs,[1]; donor 50 μmol/L,significantly higher than the other CPPs
same,cytotoxicity to HeKa cells,[3],did not display cytotoxicity
CC[C@H](C)[C@H](NC(=O)[C@H](CCCCN)NC(=O)[C@H](CCCCN)NC(=O)[C@H](C)NC(=O)[C@H](CC(C)C)NC(=O)[C@H](C)NC(=O)[C@H](C)NC(=O)[C@H](CC(C)C)NC(=O)[C@H](C)NC(=O)[C@H](CCCCN)NC(=O)[C@H](CC(C)C)NC(=O)[C@H](CC(N)=O)NC(=O)[C@@H](NC(=O)[C@H](CCCCN)NC(=O)CNC(=O)[C@H](CC(C)C)NC(=O)[C@H](CC(C)C)NC(=O)[C@H](Cc1ccc(O)cc1)NC(=O)CNC(=O)[C@H](C)NC(=O)[C@H](CO)NC(=O)[C@H](CC(N)=O)NC(=O)[C@H](CC(C)C)NC(=O)[C@@H](NC(=O)[C@H](Cc1c[nH]c2ccccc12)NC(=O)CNC(=O)c1ccc2c(c1)C(=O)OC21c2ccc(O)cc2Oc2cc(O)ccc21)[C@@H](C)O)[C@@H](C)CC)C(=O)N[C@@H](CC(C)C)C(=O)O [Transportan],skin permeability compared to the other CPPs,[1]; donor 50 μmol/L,significantly higher than the other CPPs
